pIC50: −log10 of the molar value. Calls of active or inactive are those of the source. The calls are words filed in the database; no cut-off is given here.
What follows are compounds tested against T1, Protein smoothened (Homo sapiens, UniProt Q99835) (assay: Displacement of BODIPY-Cyclopamine from human HA-tagged Smo receptor expressed in human U2OS cells at 3 to 1000 nM by DAPI staining based fluorescence microscopic method).
Assay type: cell-based
Outline: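 Puromycin-selected U2OS clone expressing HA-tagged human Smo, seeded 10,000 cells/well in 10% serum DMEM and cultured 48 h at 37 °C. Cells fixed in 4% PFA for 20 min, DAPI (5 µg/mL) for 10 min, PBS washes, then 2 h at room temperature with 100 nM BODIPY-cyclopamine plus serially diluted compound. PBST washes, automated high-content fluorescence imaging, data normalized to GDC-0449. Sigmoidal fit for IC50. Ki by Cheng-Prusoff using probe Kd 255 ± 57 nM.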

T1 sequence (Q99835 whole entry): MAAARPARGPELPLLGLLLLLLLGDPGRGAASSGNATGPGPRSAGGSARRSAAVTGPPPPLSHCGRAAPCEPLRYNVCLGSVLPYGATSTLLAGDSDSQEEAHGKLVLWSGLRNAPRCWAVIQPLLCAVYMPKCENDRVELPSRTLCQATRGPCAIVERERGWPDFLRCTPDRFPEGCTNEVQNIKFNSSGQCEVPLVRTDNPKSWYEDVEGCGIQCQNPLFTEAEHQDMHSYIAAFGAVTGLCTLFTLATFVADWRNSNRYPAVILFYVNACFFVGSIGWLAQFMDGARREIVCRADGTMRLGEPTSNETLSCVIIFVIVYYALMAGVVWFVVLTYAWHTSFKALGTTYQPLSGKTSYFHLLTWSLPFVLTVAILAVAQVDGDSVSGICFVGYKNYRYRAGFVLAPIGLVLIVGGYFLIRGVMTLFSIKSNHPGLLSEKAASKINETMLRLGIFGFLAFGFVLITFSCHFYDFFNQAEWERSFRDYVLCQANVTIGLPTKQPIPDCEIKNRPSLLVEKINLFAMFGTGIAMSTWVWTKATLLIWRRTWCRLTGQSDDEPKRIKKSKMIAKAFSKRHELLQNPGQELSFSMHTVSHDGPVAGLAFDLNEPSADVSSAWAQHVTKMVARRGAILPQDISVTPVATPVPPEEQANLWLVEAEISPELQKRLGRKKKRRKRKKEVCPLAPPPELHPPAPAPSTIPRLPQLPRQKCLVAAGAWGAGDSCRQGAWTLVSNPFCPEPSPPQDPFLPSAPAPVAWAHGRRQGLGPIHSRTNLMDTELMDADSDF

| inhibition | Structure (SMILES) |
| --- | --- |
| Active | Cc1ccc(NCc2cccn2-c2nnc(N3CCC(C(=O)NC4CCCCC4C)CC3)s2)cc1 (stereo not given) |

What follows are compounds tested against Protein smoothened (Mus musculus, UniProt P56726) (assay: Antagonist activity at Smo receptor in mouse NIH/3T3 cells harboring GRE-Luc assessed as inhibition of SAG-induced Hh signaling pathway co-incubated with SAG measured after 48 hrs by luciferase reporter gene assay).
Chain of Protein smoothened (Mus musculus, UniProt P56726) (P56726 whole entry): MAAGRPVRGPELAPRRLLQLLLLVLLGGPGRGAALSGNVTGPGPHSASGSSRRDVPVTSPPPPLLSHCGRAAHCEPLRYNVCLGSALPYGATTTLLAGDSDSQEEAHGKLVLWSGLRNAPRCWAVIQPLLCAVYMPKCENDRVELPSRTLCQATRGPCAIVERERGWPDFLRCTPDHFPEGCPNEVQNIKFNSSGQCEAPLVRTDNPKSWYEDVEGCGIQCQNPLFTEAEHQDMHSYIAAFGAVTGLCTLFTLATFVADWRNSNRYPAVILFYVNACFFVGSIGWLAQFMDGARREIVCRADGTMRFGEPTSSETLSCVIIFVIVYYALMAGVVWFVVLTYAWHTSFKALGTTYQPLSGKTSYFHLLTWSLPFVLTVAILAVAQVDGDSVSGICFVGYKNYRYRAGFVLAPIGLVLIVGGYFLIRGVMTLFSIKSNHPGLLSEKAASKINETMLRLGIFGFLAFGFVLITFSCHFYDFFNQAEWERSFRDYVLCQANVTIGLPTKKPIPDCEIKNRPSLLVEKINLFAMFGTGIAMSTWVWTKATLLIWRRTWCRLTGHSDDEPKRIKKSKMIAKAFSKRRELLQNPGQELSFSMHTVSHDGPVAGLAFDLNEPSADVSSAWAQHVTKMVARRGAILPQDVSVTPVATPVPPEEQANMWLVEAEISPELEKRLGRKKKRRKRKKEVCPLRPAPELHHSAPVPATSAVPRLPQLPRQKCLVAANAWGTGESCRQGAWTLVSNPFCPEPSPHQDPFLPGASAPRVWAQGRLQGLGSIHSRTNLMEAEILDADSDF

| pIC50 | Structure (SMILES) |
| --- | --- |
| 5.12 | Cc1ccc(NCc2cccn2-c2nnc(N3CCC(C(=O)N4CCC(O)C4)CC3)s2)cc1 (stereo not given) |
| 5.37 | Cc1ccc(NCc2cccn2-c2nnc(N3CCC(C(=O)NCC(C)(C)O)CC3)s2)cc1 |
| < 5.00 | CCn1cc(C(=O)O)c(=O)c2cc(F)c(N3CCN(C(=S)NC(=O)Cc4ccc(Cl)cc4)CC3)cc21 |
| < 5.00 | COc1ccc(-n2nc(C(=O)NCC(=O)Nc3nc4ccccc4s3)c3ccccc3c2=O)cc1 |
| < 5.00 | CCC(Sc1nnc2c(=O)n(-c3ccc(C)c(C)c3)ccn12)C(=O)Nc1ccccc1C (stereo not given) |
| < 5.00 | COc1ccc2[nH]cc(CCNC(=O)c3ccccc3NC(=O)c3nsc4ccccc34)c2c1 |
| < 5.00 | Cc1ccc(NC(=O)CSc2nc3ccc(NC(=O)c4ccccc4Cl)cc3s2)cc1Cl |
| 6.18 | Cc1ccc(NCc2cccn2-c2nnc(N3CCC(C(=O)NC4CCCCC4)CC3)s2)cc1 |
| < 5.00 | CN(C(=O)Cn1c(=O)n(CCCC(=O)NCc2ccccc2)c(=O)c2sccc21)c1ccccc1 |
| < 5.00 | CC(C)c1ccc(NC(=O)c2cc(S(=O)(=O)N3CCN(c4ccccc4F)CC3)ccc2F)cc1 |
| < 5.00 | Cc1cccc(CNC(=O)Cc2cccc(N(Cc3ccccc3)C(=O)c3ccc(C#N)cc3)c2)c1 |
| 5.37 | Cc1ccc(NCc2cccn2-c2nnc(N3CCC(C(=O)N4CCCC4)CC3)s2)cc1 |
| 6.62 | Cc1ccc(NCc2cccn2-c2nnc(N3CCC(C(=O)NC4CCCCC4C)CC3)s2)cn1 (stereo not given) |
| < 5.00 | Cc1c(C(=O)NC2CCCCC2)sc2ncn(CC(=O)Nc3cccc(C(F)(F)F)c3)c(=O)c12 |
| 5.92 | Cc1ccc(NCc2cccn2-c2nnc(N3CCC(C(=O)NC(C)C)CC3)s2)cc1 |
| 6.28 | Cc1ccc(NCc2cccn2-c2nnc(N3CCC(C(=O)NC4CCCC4)CC3)s2)cc1 |
| 5.38 | Cc1ccc(NCc2cccn2-c2nnc(N3CCC(C(=O)NC4CC4)CC3)s2)cc1 |

| pIC50 | Structure (SMILES) |
| --- | --- |
| 5.62 | O=C(Nc1ccc(N2CCN(Cc3ccccc3O)CC2)nc1)c1ccccc1C(F)(F)F |
| < 5.00 | COc1ccc(Cl)cc1NC(=O)c1ccc(-n2nc(OCc3cccc(F)c3)ccc2=O)cc1 |
| 5.34 | Cc1ccc(-c2cc3c(N4CCC(C(=O)NC(C)c5ccccc5)CC4)nccn3n2)cc1C (stereo not given) |
| 7.24 | Cc1ccc(NCc2cccn2-c2nnc(N3CCC(C(=O)NC4CCCCC4C)CC3)s2)nc1 (stereo not given) |
| 5.96 | Cc1ccc(NCc2cccn2-c2nnc(N3CCC(C(=O)NCC(C)C)CC3)s2)cc1 |
| < 5.00 | COc1cccc2c1OC1(C)CC2NC(=O)N1c1cccc(C(=O)N2CCN(c3ccccc3F)CC2)c1 (stereo not given) |
| < 5.00 | COc1cc(F)ccc1S(=O)(=O)NCCNc1nc(-c2ccc(F)cc2)nc2ccccc12 |
| 5.92 | O=C(Nc1cccc(N2CCCN(Cc3ccc(F)c(F)c3)C2=O)c1)OCc1ccccc1 |
| 6.02 | Cc1oc(-c2cccc(Cl)c2)nc1CN1CCC(C(=O)NC2CCCc3ccccc32)CC1 (stereo not given) |
| < 5.00 | O=C(CSc1nnc(CNC(=O)c2cccs2)n1-c1ccccc1)Nc1nc2ccccc2s1 |
| 5.77 | Cc1ccc(NCc2cccn2-c2nnc(N3CCC(C(=O)NCC4CC4)CC3)s2)cc1 |
| < 5.00 | O=C1CC(NC2CCN(c3ccc(C(F)(F)F)cn3)CC2)C(=O)N1c1ccc(F)cc1 (stereo not given) |
| 7.33 | Cc1ccc(NCc2cccn2-c2nnc(N3CCC(C(=O)NC4CCCCC4C)CC3)s2)cc1 (stereo not given) |
| 5.52 | CC1Cc2ccccc2N1C(=O)c1ccc(=O)n(CCC(=O)N2CCN(c3ccccc3)CC2)n1 (stereo not given) |
| < 5.00 | CC1CCN(C(C)CNC(=O)c2ccc3c(c2)NC(=O)C(CS(=O)(=O)Cc2ccc(F)cc2Cl)N3)CC1 (stereo not given) |
| 5.28 | CCNC(=O)C1CCN(c2nnc(-n3cccc3CNc3ccc(C)cc3)s2)CC1 |

What follows are compounds tested against T1, Protein smoothened (assay: Antagonist activity at Smo receptor (unknown origin)).
Assay type: functional

| pIC50 | Structure (SMILES) |
| --- | --- |
| 8.00 | COc1cc(C(=O)NC(=N)Nc2cccc(NC(=O)c3ccc(-c4ccccc4)cc3)c2)cc(OC)c1OC |
